In ChEMBL document CHEMBL1127343, “"Glycylcyclines". 3. 9-Aminodoxycyclinecarboxamides” (1994):
Converted amounts (≈) assume the structure as drawn.

What was measured:
Format in all cases: functional
Escherichia coli [1] = experiment: In vitro antibacterial activity was measured on gram negative bacteria Escherichia coli UBMS 90-5 sensitive cell lines
Method in brief: (§1)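 MIC by agar dilution on Mueller-Hinton II agar; inoculum (1–5) × 10^5 CFU/mL; antibiotic range 32–0.004 μg/mL; plates incubated 18 h at 35 °C in forced-air incubator. MIC taken as lowest concentration inhibiting growth. Tetracycline, minocycline and doxycycline run as standards in each assay.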

Staphylococcus aureus [2] = experiment: In vitro antibacterial activity was measured on gram positive bacteria Staphylococcus aureus smith cell lines; method in brief: as §1
Staphylococcus aureus [3] = experiment: In vitro antibacterial activity was measured on gram positive bacteria Staphylococcus aureus UBMS 90-3 sensitive cell lines; method in brief: as §1
Escherichia coli [4] = experiment: In vitro antibacterial activity was measured on gram negative bacteria Escherichia coli UBMS 90-4 tet-M (ribosomal protection) cell lines
Method in brief: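 Agar dilution MIC on Mueller-Hinton II agar. Inoculum (1–5) × 10^5 CFU/mL, drug range 32–0.004 μg/mL. Plates incubated 18 h at 35 °C in a forced-air incubator. MIC is the lowest concentration that inhibits growth. The strain panel covered tetracycline-sensitive and -resistant strains. Tetracycline, minocycline and doxycycline were run as standards in each assay.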

Escherichia coli [5] = experiment: In vitro antibacterial activity was measured on gram negative bacteria Escherichia coli PRP-1 tet-a(efflux resistance) cell lines
Staphylococcus aureus [6] = experiment: In vitro antibacterial activity was measured on gram positive bacteria Staphylococcus aureus UBMS 88-7 tet-k(efflux resistance) cell lines
Escherichia coli [7] = experiment: In vitro antibacterial activity was measured on gram negative bacteria Escherichia coli UBMS 88-1 tet-B(efflux resistance) cell lines
Staphylococcus aureus [8] = experiment: In vitro antibacterial activity was measured on gram positive bacteria Staphylococcus aureus UBMS 90-1 tet-M (ribosomal protection) cell lines; method in brief: as §1
Escherichia coli [9] = experiment: In vitro antibacterial activity was measured on gram negative bacteria Escherichia coli J3272 tet-C(efflux resistance) cell lines

| SMILES | MIC (Escherichia coli [1]) [µg/mL] | MIC (Staphylococcus aureus [2]) [µg/mL] | MIC (Staphylococcus aureus [3]) | MIC (Escherichia coli [4]) [µg/mL] | MIC (Escherichia coli [5]) [µg/mL] | MIC (Staphylococcus aureus [6]) [µg/mL] | MIC (Escherichia coli [7]) [µg/mL] | MIC (Staphylococcus aureus [8]) [µg/mL] | MIC (Escherichia coli [9]) [µg/mL] |
| --- | --- | --- | --- | --- | --- | --- | --- | --- | --- |
| C[C@H]1c2ccc(NC(=O)CNC(C)(C)C)c(O)c2C(=O)C2=C(O)[C@]3(O)C(O)=C(C(N)=O)C(=O)[C@@H](N(C)C)C3[C@@H](O)C21 (some centres undefined) | 0.5 (≈ 0.873 µM) | 0.5 (≈ 0.873 µM) | 0.25 µg/mL (≈ 0.437 µM) | 0.5 (≈ 0.873 µM) | 1 (≈ 1.75 µM) | 2 (≈ 3.49 µM) | 1 (≈ 1.75 µM) | 1 (≈ 1.75 µM) | 1 (≈ 1.75 µM) |
| C[C@H]1c2ccc(NC(=O)CN)c(O)c2C(=O)C2=C(O)[C@]3(O)C(O)=C(C(N)=O)C(=O)[C@@H](N(C)C)C3[C@@H](O)C21 (some centres undefined) | 8 (≈ 15.5 µM) | 8 (≈ 15.5 µM) | 4 µg/mL (≈ 7.74 µM) | 8 (≈ 15.5 µM) | > 32 | > 32 |  | 16 (≈ 31 µM) | > 32 |
| CC(=O)Nc1ccc2c(c1O)C(=O)C1=C(O)[C@]3(O)C(O)=C(C(N)=O)C(=O)[C@@H](N(C)C)C3[C@@H](O)C1[C@H]2C (some centres undefined) | 8 (≈ 16 µM) | 0.5 (≈ 0.997 µM) | 0.25 µg cm··-2 | 32 (≈ 63.8 µM) |  |  |  | > 32 |  |
| CC(C)C[C@H](N)C(=O)NCC(=O)Nc1ccc2c(c1O)C(=O)C1=C(O)[C@]3(O)C(O)=C(C(N)=O)C(=O)[C@@H](N(C)C)C3[C@@H](O)C1[C@H]2C (some centres undefined) | > 32 | 16 (≈ 25.4 µM) | > 32 µg/mL | > 32 |  |  |  | > 32 |  |
| CN(C)CC(=O)Nc1cc(N(C)C)c2c(c1O)C(=O)C1=C(O)[C@]3(O)C(O)=C(C(N)=O)C(=O)[C@@H](N(C)C)[C@@H]3CC1C2 (some centres undefined) | 0.25 (≈ 0.448 µM) | 0.25 (≈ 0.448 µM) | 0.25 µg/mL (≈ 0.448 µM) | 0.25 (≈ 0.448 µM) | 2 (≈ 3.59 µM) | 2 (≈ 3.59 µM) | 0.5 (≈ 0.897 µM) | 0.5 (≈ 0.897 µM) | 2 (≈ 3.59 µM) |
| COC(=O)Nc1ccc2c(c1O)C(=O)C1=C(O)[C@]3(O)C(O)=C(C(N)=O)C(=O)[C@@H](N(C)C)C3[C@@H](O)C1[C@H]2C (some centres undefined) | > 32 | 0.06 (≈ 0.116 µM) | 0.06 µg/mL (≈ 0.116 µM) | > 32 |  | 4 (≈ 7.73 µM) |  | 16 (≈ 30.9 µM) |  |
| C[C@H](N)C(=O)Nc1ccc2c(c1O)C(=O)C1=C(O)[C@]3(O)C(O)=C(C(N)=O)C(=O)[C@@H](N(C)C)C3[C@@H](O)C1[C@H]2C (some centres undefined) | 8 (≈ 15.1 µM) | 2 (≈ 3.77 µM) | 2 µg/mL (≈ 3.77 µM) | 8 (≈ 15.1 µM) | > 32 | > 32 | 16 (≈ 30.2 µM) | 8 (≈ 15.1 µM) | > 32 |
| CCCCCCCCCC(=O)Nc1ccc2c(c1O)C(=O)C1=C(O)[C@]3(O)C(O)=C(C(N)=O)C(=O)[C@@H](N(C)C)C3[C@@H](O)C1[C@H]2C (some centres undefined) | > 32 | > 32 | 16 µg/mL (≈ 26.1 µM) | > 32 |  |  |  | > 32 |  |
| C[C@H]1c2ccc(NC(=O)[C@@H](N)Cc3ccc(O)cc3)c(O)c2C(=O)C2=C(O)[C@]3(O)C(O)=C(C(N)=O)C(=O)[C@@H](N(C)C)C3[C@@H](O)C21 (some centres undefined) | 8 (≈ 12.8 µM) | 1 (≈ 1.61 µM) | 0.5 µg/mL (≈ 0.803 µM) | 8 (≈ 12.8 µM) | 32 (≈ 51.4 µM) | 32 (≈ 51.4 µM) | 16 (≈ 25.7 µM) | 4 (≈ 6.42 µM) | 16 (≈ 25.7 µM) |
| C[C@H]1c2ccc(NC(=O)[C@@H](N)Cc3c[nH]c4ccccc34)c(O)c2C(=O)C2=C(O)[C@]3(O)C(O)=C(C(N)=O)C(=O)[C@@H](N(C)C)C3[C@@H](O)C21 (some centres undefined) | 8 (≈ 12.4 µM) | 1 (≈ 1.55 µM) | 2 µg/mL (≈ 3.1 µM) | 4 (≈ 6.2 µM) | 16 (≈ 24.8 µM) | 16 (≈ 24.8 µM) |  | 4 (≈ 6.2 µM) | 32 (≈ 49.6 µM) |
| CN(C)[C@@H]1C(O)=C(C(N)=O)C(=O)[C@@]2(O)C(O)=C3C(=O)c4c(O)cccc4C[C@H]3C[C@@H]12 [SANCYCLINE] | 2 (≈ 4.83 µM) | 0.25 (≈ 0.603 µM) | 0.25 µg/mL (≈ 0.603 µM) | 16 (≈ 38.6 µM) | 8 (≈ 19.3 µM) | 4 (≈ 9.65 µM) |  | 2 (≈ 4.83 µM) | 4 (≈ 9.65 µM) |
| CC(C)C[C@@H](N)C(=O)Nc1ccc2c(c1O)C(=O)C1=C(O)[C@]3(O)C(O)=C(C(N)=O)C(=O)[C@@H](N(C)C)C3[C@@H](O)C1[C@H]2C (some centres undefined) | 8 (≈ 14 µM) | 2 (≈ 3.49 µM) | 2 µg/mL (≈ 3.49 µM) | 4 (≈ 6.99 µM) |  | 16 (≈ 27.9 µM) |  | > 32 | 16 (≈ 27.9 µM) |
| C[C@H]1c2ccc(NC(=O)CN3CCCCC3)c(O)c2C(=O)C2=C(O)[C@]3(O)C(O)=C(C(N)=O)C(=O)[C@@H](N(C)C)C3[C@@H](O)C21 (some centres undefined) | 0.5 (≈ 0.855 µM) | 0.25 (≈ 0.428 µM) | 0.12 µg/mL (≈ 0.205 µM) | 1 (≈ 1.71 µM) | 2 (≈ 3.42 µM) |  |  | 1 (≈ 1.71 µM) |  |
| C[C@H]1c2ccc(NC=O)c(O)c2C(=O)C2=C(O)[C@]3(O)C(O)=C(C(N)=O)C(=O)[C@@H](N(C)C)C3[C@@H](O)C21 (some centres undefined) | 2 (≈ 4.1 µM) | 0.12 (≈ 0.246 µM) | 0.12 µg/mL (≈ 0.246 µM) | > 32 |  |  |  | > 32 |  |
